The text below walks through data of PMC11062432 (The Plant Cell, 2023).

In one experiment the test system is ZmLLG1. Put plainly: Pull-down assay, ZmLLG1. It counts as binding, Zea mays. The conditions noted are these: MBP-tagged LLG, His-tagged RALFs. An outline of the steps: (§1)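 MBP-tagged maize partners were expressed in E. coli BL21 (0.1–0.5 mm IPTG, 30 °C, 3–4 h), amylose-purified, eluted with maltose and desalted. Partners: LLGs without signal peptide, PEX2 N-terminal LRR domain, PEX4. Each was incubated with His-tagged maize RALFs in 20 mm Tris pH 7.5, 1% CA630 at 4 °C for 2 h, then Ni-NTA pull-down for 2 h and 5 washes. Read-out: SDS-PAGE and Western blot, anti-His and anti-MBP.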

For another experiment, the system named is ZmLLG2. The experiment is described as follows: Pull-down assay, ZmLLG2. It counts as binding, Zea mays. Particulars: MBP-tagged LLG, His-tagged RALFs. In outline:
as §1

The next experiment concerns ZmPEX2. The experiment is described as follows: Pull-down assay, LRR domain of ZmPEX2. Particulars: MBP-tagged N-terminal LRR domain of ZmPEX2, ZmRALFs. It counts as binding, Zea mays. In outline: as §1
The next experiment deals with ZmPEX4. Put plainly: Pull-down assay, full-length ZmPEX4. It counts as binding, Zea mays. The conditions noted are these: MBP-tagged full-length ZmPEX4, ZmRALFs. In outline: as §1
Experiment [1] addresses 6xHis-ZmRALF1 (predicted mature peptide, pET53-DEST, refolded) (maize (Zea mays)). Put plainly: MST.
Experiment [2] addresses 6xHis-ZmRALF2 (predicted mature peptide, pET53-DEST, refolded) (maize (Zea mays)). Put plainly: MST.
A further experiment relates to ANX1. The experiment is described as follows: Pull-down assay, ANX1 ectodomain. Format: binding, Arabidopsis thaliana. The conditions noted are these: Flag-tagged ectodomain, His-tagged ZmRALFs. In outline: (§2)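 FLAG-tagged Arabidopsis receptor ectodomains (from earlier work) were mixed with maize RALF mature peptides. The peptides were TrxA-His fusions expressed in E. coli BL21 (1 mm IPTG, 30 °C, 3–4 h), Ni-NTA-purified and desalted. The mix sat in 20 mm Tris pH 7.5, 1% CA630, rotating at 4 °C for 2 h. Ni-NTA beads were then added for 2 h more, followed by 5 washes. Read-out: SDS-PAGE and Western blot, anti-His and anti-FLAG.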

For another experiment, the system named is ANX2. The experiment is described as follows: Pull-down assay, ANX2 ectodomain. It counts as binding, Arabidopsis thaliana. The conditions noted are these: Flag-tagged ectodomain, His-tagged ZmRALFs. An outline of the steps:
as §2

Another experiment has as its system BUPS1. Put plainly: Pull-down assay, BUPS1 ectodomain. It counts as binding, Arabidopsis thaliana. Particulars: Flag-tagged ectodomain, His-tagged ZmRALFs. In outline: as §2
Experiment [3] has as its target 6xHis-ZmRALF3 (predicted mature peptide, pET53-DEST, refolded) (maize (Zea mays)). Put plainly: MST.
In a further experiment the test system is BUPS2. The experiment is described as follows: Pull-down assay, BUPS2 ectodomain. Format: binding, Arabidopsis thaliana. The conditions noted are these: Flag-tagged ectodomain, His-tagged ZmRALFs. An outline of the steps:
as §2

A further experiment concerns root growth. Particulars: overexpression or application of the peptide; ref Matos et al. 2008; Li et al. 2022; cited from earlier work.
Experiment [4] deals with plasma membrane H^+-ATPase2. The conditions noted are these: roots; ref Haruta et al. 2014; cited from earlier work.
In a further experiment the test system is CrRLK1Ls. Put plainly: Interaction of RALFs with CrRLK1Ls, overall. It counts as binding. Particulars: discussion summary.

Bridge positions count the residues as written; N and C are the ends. Ends that are not written are not given here.

Turning to “MARLGAGAVLTLLLAVAAAAAFLAVPASAKVGDLSAVEFVAARGSSIPGQRSSKCSGAVGECGVDEEEELGLSGGGGIGAGDALRRTLAQRKPTNRYISYAALRADQVPCNKRGRSYYTNCAAQTAANPYRRGCSAITRCARSMN (disulfide (positions not given here)) [ZmRALF3]”, the interaction in pull-down entry with ZmLLG1 is “interacted with ZmLLG1/2”; in the experiment on ZmLLG2 it was “interacted with ZmLLG1/2”; in the experiment on ZmPEX2, “interacted with both ZmPEX proteins”; in the experiment on ZmPEX4, “interacted with both ZmPEX proteins”.

The term Kd denotes the concentration at which binding is half-saturated. As to “ZmFERL7 ectodomain as used in MST (tag not told: MBP or GST construct) (domain or fragment)”, the Kd in experiment [1] was 3530 nM; in [2] it was 615 nM.

As for “MGEAKLNNVTVLLVALLLLSSGVQDAAAMPGTLNYDAIVADEPNGKNKDLYRPVANANKYTRGCEPIERCRGAR (disulfide 64-70 (inferred)) [ZmRALF5]”, the interaction in pull-down result with ANX1, in the experiment with ANX2 and with BUPS1 was “did not interact with Arabidopsis CrRLK1Ls” each time.

With “MBP-tagged ectodomain of ZmFERL1 (domain or fragment)”, in experiment [3], the Kd is 1730 nM.

Regarding “ZmFERL9 ectodomain as used in MST (tag not told: MBP or GST construct) (domain or fragment)”, the dissociation constant (Kd) was 1900 nM in experiment [1] and 545 nM in experiment [2].

“MARLGAGAVLALLVAVAAVAAFLAVPASAKSGELSAMGLLAAKGGSGAGPQKCSGAVGECDVDEAEELGLSGGGLGSDDAVRRTLAQRKPTNRYISYAALRADQVPCNKRGRSYYSNCEAQKAANPYRRGCSAITRCARNMN (disulfide (positions not given here)) [ZmRALF2]”: the interaction in pull-down result is “interacted more strongly with ANX1/2 and BUPS1/2 compared with ZmRALF3” with ANX1; “interacted more strongly with ANX1/2 and BUPS1/2 compared with ZmRALF3” in the experiment on ANX2; “interacted more strongly with ANX1/2 and BUPS1/2 compared with ZmRALF3” in the experiment with BUPS1; “interacted more strongly with ANX1/2 and BUPS1/2 compared with ZmRALF3” in the experiment on BUPS2; “interacted with ZmLLG1/2” with ZmLLG1; “interacted with ZmLLG1/2” with ZmLLG2. Moreover, the interaction in pull-down result with ZmPEX2 and in the experiment with ZmPEX4 was “interacted with both ZmPEX proteins” throughout.

Regarding “AtRALF1: Clade IA Arabidopsis RALF (ATTKYISYQSLKRNSVPCSRRGASYYNCQNGAQANPYSRGCSKIARCRS; not fully specified; ends and bridges not checked; UniProt Q9SRY3 72-120, looked up)”, the “effect on root growth” value with root growth is listed as “inhibited rapid root growth”. For the same substance, the “effect on H^+-ATPase2 via FER” value in experiment [4] is reported as “inhibition of plasma membrane H^+-ATPase2 explaining extracellular alkalinization”.

As to “MARLALVAAVVLCLLLATGPQGAISAEGMVSFDNLISCKVLGNCDKNLGPEASRPGKPANDYTRGCNPITGCRG (disulfide (positions not given here)) [ZmRALF1]”, the interaction in pull-down result in the experiment with ANX1 is on record as “did not interact with Arabidopsis CrRLK1Ls”; in the experiment on ANX2 it was “did not interact with Arabidopsis CrRLK1Ls”; with BUPS1, “did not interact with Arabidopsis CrRLK1Ls”; with BUPS2, “very weak interaction”. Further, in the experiment with CrRLK1Ls, the “interaction with CrRLK1Ls in words” value was “very low (almost unspecific) binding”.
